Source: ChEMBL document CHEMBL5046259, “Cannabinoids Block Cellular Entry of SARS-CoV-2 and the Emerging Variants” (J Nat Prod, 2022)
In brackets after ≈: the same amount, converted by molar mass.

Assays:
Type in all cases: functional, organism-based
[1] = test system: SARS-CoV-2; assay: Antiviral activity against pseudovirus SARS-CoV-2 spike protein infected in HEK293T cells overexpressing ACE2 assessed as inhibition on pseudovirus infection incubated for 45 hrs by fluorescence microscopy; details: Severe acute respiratory syndrome coronavirus 2, HEK-293T
Procedure, shortened: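 293T-ACE2 cells were seeded at 10 000 per well. Spike-pseudotyped lentivirus carrying a GFP reporter was mixed with 2-fold serial dilutions of compound (in DMSO) or vehicle for 1 h at 37 °C, then added to cells with 5 μg/mL Polybrene. After 44 h, cells were fixed and DAPI-stained. Total GFP area was normalized to DAPI and to vehicle (n = 3). IC50 came from a three-parameter logistic fit.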

[2] = test system: SARS-CoV-2; assay: Antiviral activity against SARS-CoV-2 variant B.1.1.7 strain infected in African green monkey Vero E6 cells assessed as inhibition of viral entry incubated for 1 hr proir to infection and measured after 48 hrs by Focus forming assay; details: Severe acute respiratory syndrome coronavirus 2, B.1.1.7, Vero C1008
[3] = test system: SARS-CoV-2; assay: Antiviral activity against SARS-CoV-2 variant B.1.351 strain infected in African green monkey Vero E6 cells assessed as inhibition of viral entry incubated for 1 hr prior to infection and measured after 48 hrs by Focus forming assay; details: Severe acute respiratory syndrome coronavirus 2, B.1.351, Vero C1008

What does the source list for `C=C(C)[C@@H]1CCC(C)=C[C@H]1c1c(O)cc(CCCCC)c(C(=O)O)c1O` [CANNABIDIOLIC ACID]?
IC50 [1]: 7.7 µg/mL (≈ 21.5 µM); IC50 [2]: 11 µg/mL (≈ 30.7 µM); IC50 [3]: 19 µg/mL (≈ 53 µM)

What does the source list for `CCCCCc1cc(O)c(C/C=C(\C)CCC=C(C)C)c(O)c1C(=O)O` [CANNABIGEROLIC ACID]?
IC50 [1]: 8.4 µg/mL (≈ 23.3 µM); IC50 [2]: 26 µg/mL (≈ 72.1 µM); IC50 [3]: 35 µg/mL (≈ 97.1 µM)
